Results from ChEMBL document CHEMBL2321650, “Novel HldE-K inhibitors leading to attenuated Gram negative bacterial virulence” (J Med Chem, 2013).
Converted amounts (≈) assume the structure as drawn.

Tests used:
[1] = Inhibition of Escherichia coli O18:K1 C7 hldE-K expressed in Escherichia coli BL21 using beta-heptose 7-phosphate as substrate incubated for 30 mins prior to substrate addition measured after 30 mins by luminescence assay
How it was run: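 E. coli HldE (His-tagged, IPTG-induced, Ni-NTA-purified), 3 nM, preincubated 30 min at room temperature with inhibitor in Hepes pH 7.5, MnCl₂, KCl, 0.012% Triton-X100, DTT, MBP. Reaction with 0.2 μM heptose 7-phosphate and 0.2 μM ATP, 30 min at room temperature. Remaining ATP read by luciferase/luciferin luminescence; 6−10 concentrations fitted to a Langmuir model for IC50.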

Escherichia coli [2] = assay: Antimicrobial activity against tolC-deficient Escherichia coli O18:K1:H7 after overnight incubation in presence of erythromycin; type: functional
How it was run: (§1)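 Broth microdilution MIC in cation-adjusted MHB, final inoculum 5 × 10⁵ CFU/mL from early-to-log preculture; serial compound dilutions in 2% DMSO, overnight at 35 °C, growth scored visually. Each strain tested with and without erythromycin (1 μg/mL for K12 ΔacrAB ΔtolC, 8 μg/mL for K1 wild type, 1 μg/mL for K1 ΔtolC).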

Escherichia coli [3] = assay: Antimicrobial activity against acrAB, tolC-deficient Escherichia coli str. K-12 substr. MG1655 after overnight incubation in absence of erythromycin; type: functional; how it was run: as §1
Escherichia coli [4] = assay: Antimicrobial activity against acrAB, tolC-deficient Escherichia coli str. K-12 substr. MG1655 after overnight incubation in presence of erythromycin; type: functional; how it was run: as §1
Escherichia coli [5] = assay: Antimicrobial activity against tolC-deficient Escherichia coli O18:K1:H7 after overnight incubation in absence of erythromycin; type: functional; how it was run: as §1
[6] = Inhibition of Serratia marcescens NEM017811 hldE-K expressed in Escherichia coli BL21 using beta-heptose 7-phosphate as substrate incubated for 30 mins prior to substrate addition measured after 30 mins by luminescence assay
How it was run: (§2)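 HldE kinase luminescence assay as for E. coli, with enzyme at 20 nM for K. pneumoniae, 20 nM for N. meningitidis and 10 nM for S. marcescens. Heptose 7-phosphate and ATP each at 0.2 μM; 30 min preincubation and 30 min reaction at room temperature.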

HepG2 = assay: Cytotoxicity against human HepG2 cells after overnight incubation by one cell proliferation assay; type: cell-based
How it was run: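 HepG2 cells at 2 × 10⁴ per well in EMEM with 10% FBS, grown overnight at 37 °C in 5% CO₂. Medium then replaced by compound dilutions in medium with 2% DMSO for overnight incubation. Viability read by CellTiter Aqueous One MTS absorbance at 490 nm.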

Klebsiella pneumoniae = assay: Inhibition of Klebsiella pneumoniae ATCC 700603 hldE-K expressed in Escherichia coli BL21 using beta-heptose 7-phosphate as substrate incubated for 30 mins prior to substrate addition measured after 30 mins by luminescence assay; details: ATCC 700603, BL21; how it was run: as §2
[7] = Inhibition of Escherichia coli O18:K1 C7 ribokinase expressed in Escherichia coli BL21 using D-ribose as substrate incubated for 30 mins prior to substrate addition measured after 30 mins by luminescence assay
How it was run: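 Ribokinase run as the HldE kinase assay: purified E. coli ribokinase at 0.6 nM, 3 μM D-ribose, 3 μM ATP. Inhibitor preincubated 30 min, reaction run 30 min at room temperature, luciferase luminescence read-out, IC50 from 6−10 concentrations.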

[8] = Inhibition of Neisseria meningitidis 2C43 hldE-K expressed in Escherichia coli BL21 using beta-heptose 7-phosphate as substrate incubated for 30 mins prior to substrate addition measured after 30 mins by luminescence assay; how it was run: as §2

SMILES	IC50 [1] [nM]	other results
COc1cccc(OC)c1-c1cnnc(NCc2nc3cc(O)ccc3s2)n1	390	–
COc1ccc2sc(CNc3nncc(-c4cc(NC(C)=O)ccc4Cl)n3)nc2c1	1400	–
COc1cccc(OC)c1-c1cnnc(NCc2nc(C)c(C)s2)n1	6000	–
COc1ccc2sc(CNc3nncc(-c4c(C)cccc4C)n3)nc2c1	360	MIC (Escherichia coli [2]): > 32 µg/mL; MIC (Escherichia coli [3]): > 32 µg/mL; MIC (Escherichia coli [4]): > 32 µg/mL; MIC (Escherichia coli [5]): > 32 µg/mL
COc1cccc(OC)c1-c1cnnc(NCc2ccccn2)n1	> 300000	–
COC(=O)c1ccc2nc(CNc3nncc(-c4c(OC)cccc4OC)n3)sc2c1	89000	–
COc1cccc(OC)c1-c1cnnc(NC(C)c2nc(C)c(C)s2)n1 (stereo unspecified)	54000	–
COc1cccc(OC)c1-c1cnnc(NCc2nc3ccc(Cl)cc3s2)n1	27000	–
COc1ccc2sc(CNc3nncc(-c4c(C)cc(C#N)cc4C)n3)nc2c1	1400	–
COc1cccc(OC)c1-c1cnnc(N(CCC(=O)O)Cc2nc3ccccc3s2)n1	46000	–
COc1ccc2sc(CNc3nncc(-c4c(C)cc(Br)cc4C)n3)nc2c1	1200	–
CCOC(=O)c1sc(CNc2nncc(-c3c(OC)cccc3OC)n2)nc1C	> 300000	–
COc1ccc2sc(CNc3nncc(-c4c(OC)cccc4OC)n3)nc2c1	670	–
COc1cccc(OC)c1-c1cnnc(NCc2cc(C)c(C)o2)n1	> 300000	–
COc1cccc(OC)c1-c1cnnc(NCc2ccc3ccccc3n2)n1	> 300000	–
COc1cccc(OC)c1-c1cnnc(NCc2nc(C)c(CCO)s2)n1	> 300000	–

SMILES	IC50 [1] [nM]	other results
COc1cccc(OC)c1-c1cnnc(NCc2nc3ccccc3[nH]2)n1	> 300000	–
Oc1ccc2sc(CNc3nncc(-c4c(O)ccc5ccccc45)n3)nc2c1	20	IC50 [6]: 41 nM; Activity (HepG2): 20 µg/mL; MIC (Escherichia coli [2]): 2 µg/mL; IC50 (Klebsiella pneumoniae): 85 nM; IC50 [7]: > 300000 nM; MIC (Escherichia coli [3]): 2 µg/mL (≈ 4.98 µM); MIC (Escherichia coli [4]): 0.063 µg/mL; IC50 [8]: 1300 nM; MIC (Escherichia coli [5]): > 32 µg/mL
COc1ccc2sc(CNc3nncc(-c4c(F)cccc4F)n3)nc2c1	2400	–
COc1ccc2sc(CNc3nncc(N4[C@H](C)CCC[C@@H]4C)n3)nc2c1	> 300000	–
COc1cccc(OC)c1-c1cnnc(NCc2nc3ccc(NC(C)=O)cc3s2)n1	49000	–
COc1ccc2sc(CNc3nncc(-c4c(C)cccc4O)n3)nc2c1	69	IC50 [6]: 160 nM; MIC (Escherichia coli [2]): > 32 µg/mL; IC50 (Klebsiella pneumoniae): 430 nM; IC50 [7]: > 300000 nM; MIC (Escherichia coli [3]): > 32 µg/mL; MIC (Escherichia coli [4]): 8 µg/mL; IC50 [8]: 9800 nM; MIC (Escherichia coli [5]): > 32 µg/mL
COc1ccc2sc(CNc3nncc(-c4cc(-c5ccn[nH]5)ccc4Cl)n3)nc2c1	53	MIC (Escherichia coli [2]): > 32 µg/mL; MIC (Escherichia coli [3]): > 32 µg/mL; MIC (Escherichia coli [4]): > 32 µg/mL; MIC (Escherichia coli [5]): > 32 µg/mL
CS(=O)(=O)NC(=O)COc1ccc2sc(CNc3nncc(-c4c(Cl)cccc4Cl)n3)nc2c1	16	MIC (Escherichia coli [2]): > 32 µg/mL; MIC (Escherichia coli [3]): > 32 µg/mL; MIC (Escherichia coli [4]): > 32 µg/mL; MIC (Escherichia coli [5]): > 32 µg/mL
COc1cccc(OC)c1-c1cnnc(NCc2nc3c(s2)CCCC3)n1	1900	–
COc1ccc2sc(CNc3nncc(C(C)(C)O)n3)nc2c1	> 300000	–
COc1cccc(OC)c1-c1cnnc(OCc2nc(C)c(C)s2)n1	40000	–
COc1cccc(OC)c1-c1cnnc(NCc2nc3ccc(O)cc3s2)n1	3400	–
COc1cccc(OC)c1-c1cnnc(NCc2nc3ccccc3o2)n1	34000	–
COc1cccc(OC)c1-c1cnnc(N(CCCO)Cc2nc3ccccc3s2)n1	> 300000	–
COc1ccc2sc(CNc3nncc(C(C)C)n3)nc2c1	> 300000	–
COc1ccc2sc(CNc3nncc(-c4cc(-c5cccnc5)ccc4Cl)n3)nc2c1	150	–
